Laboratory results from ChEMBL document CHEMBL1126703, “Synthesis of 2'-deoxyuridine and 5-fluoro-2'-deoxyuridine derivatives and evaluation in antibody targeting studies” (J Med Chem, 1993).
≈ marks a conversion by molar mass, not a printed value. Where “and” joins values, the source holds several entries; their conditions need not be identical. Equal values may be shown once.

Columns and labels:
Format in all cases: functional, cell-based
Details in all cases: Homo sapiens
T-24 [1] = assay: Tested for cytotoxicity against antigen negative T-24 bladder carcinoma cells having only 3-5% antigen expression
Summary of the method: (§1)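 Cytotoxicity was measured as inhibition of [75Se]selenomethionine uptake in a microplate assay, with cells incubated continuously with drug or conjugate. Antigen-positive 791T osteosarcoma cells carry about 6 × 10⁵ antigens/cell; T-24 bladder carcinoma cells carry about 3–5% of that level. Both lines were grown as monolayers in Eagle's MEM with 10% newborn calf serum and passaged using trypsin (0.25%)/EDTA (0.5%).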

791T cell line [2] = assay: Tested for cytotoxicity against antigen positive 791T osteosarcoma cells […]; summary of the method: as §1
C170 = assay: Tested for cytotoxicity against C170 colorectal carcinoma cell line by [75Se]selenomethionine uptake assay, in vitro
T-24 [3] = assay: Tested for cytotoxicity against antigen negative T-24 bladder carcinoma cells of conjugate H1.11 (Type H3: MSR-28); <20% inhibition achieved; summary of the method: as §1
T-24 [4] = assay: Tested for cytotoxicity against antigen negative T-24 bladder carcinoma cells of conjugate AH1.11 (Type H3: MSR-28); 20%-40% inhibition achieved; summary of the method: as §1
791T cell line [5] = assay: Tested for cytotoxicity against antigen positive 791T osteosarcoma cells of conjugate AH1.11 (Type H3: MSR-28); <20% inhibition achieved; summary of the method: as §1
791T cell line [6] = assay: Tested for cytotoxicity against antigen positive 791T osteosarcoma cells […]; <20% inhibition achieved; summary of the method: as §1
791T cell line [7] = assay: Tested for cytotoxicity against antigen positive 791T osteosarcoma cells of conjugate H1.11 (Type H3: MSR-28); <20% inhibition achieved; summary of the method: as §1
T-24 [8] = assay: Tested for cytotoxicity against antigen negative T-24 bladder carcinoma cells having only 3-5% antigen expression; <20% inhibition achieved; summary of the method: as §1
791T cell line [9] = assay: Tested for cytotoxicity against antigen positive 791T osteosarcoma cells of conjugate AH1.11 (Type H2: MSR-26); summary of the method: as §1
T-24 [10] = assay: Tested for cytotoxicity against antigen negative T-24 bladder carcinoma cells of conjugate H1.11 (Type H2: MSR-26); summary of the method: as §1
791T cell line [11] = assay: Tested for cytotoxicity against antigen positive 791T osteosarcoma cells of conjugate H1.11 (Type H2: MSR-26) (less than 20% inhibition achieved); summary of the method: as §1
791T cell line [12] = assay: Tested for cytotoxicity against antigen positive 791T osteosarcoma cells […] (49% inhibition achieved at 100 micro g/mL)
791T cell line [13] = assay: Tested for cytotoxicity against antigen positive 791T osteosarcoma cells of conjugate H1.11 (Type H2: MSR-26); summary of the method: as §1
T-24 [14] = assay: Tested for cytotoxicity against antigen negative T-24 bladder carcinoma cells of conjugate AH1.11 (Type H2: MSR-26); summary of the method: as §1
T-24 [15] = assay: Tested for cytotoxicity against antigen negative T-24 bladder carcinoma cells of conjugate H1.11 (Type H1: MSR-33); summary of the method: as §1
791T cell line [16] = assay: Tested for cytotoxicity against antigen positive 791T osteosarcoma cells of conjugate H1.11 (Type H1: MSR-33); summary of the method: as §1
791T cell line [17] = assay: Tested for cytotoxicity against antigen positive 791T osteosarcoma cells of conjugate AH1.11 (Type H1: MSR-33); summary of the method: as §1
T-24 [18] = assay: Tested for cytotoxicity against antigen negative T-24 bladder carcinoma cells of conjugate AH1.11 (Type H1: MSR-33); summary of the method: as §1

## O=c1[nH]cc(F)c(=O)[nH]1 [FLUOROURACIL]
T-24 [1]
  IC50: 0.5 µg/mL and 4.1 µM
791T cell line [2]
  IC50: 0.7 µg/mL and 5.5 µM
C170
  IC50: 0.3 µg/mL and 2 µM

## CCCCNC(=O)/C=C/C(=O)NC[C@H]1O[C@@H](n2cc(F)c(=O)[nH]c2=O)C[C@@H]1O
T-24 [1]
  IC50: > 100 µg/mL and > 300 µM
791T cell line [2]
  IC50: > 100 µg/mL and > 300 µM

## O=C(O)c1ccc(NC(=O)[C@H]2O[C@@H](n3cc(F)c(=O)[nH]c3=O)C[C@@H]2O)cc1
T-24 [1]
  IC50: 100 µg/mL and 263 µM
T-24 [3]
  IC50: > 3 µg/mL and > 7.9 µM
T-24 [4]
  IC50: > 1 µg/mL and > 2.6 µM
791T cell line [5]
  IC50: > 1 µg/mL and > 2.6 µM
791T cell line [6]
  IC50: > 100 µg/mL and > 300 µM
791T cell line [7]
  IC50: > 3 µg/mL and > 7.9 µM

## O=C(O)[C@H]1O[C@@H](n2cc(F)c(=O)[nH]c2=O)C[C@@H]1O
C170
  IC50: 10 µg/mL and 41 µM

## NC[C@H]1O[C@@H](n2cc(F)c(=O)[nH]c2=O)C[C@@H]1O
C170
  IC50: 26 µg/mL and 107 µM

## CCOC(=O)c1ccc(NC(=O)[C@H]2O[C@@H](n3cc(F)c(=O)[nH]c3=O)C[C@@H]2O)cc1
T-24 [8]
  IC50: > 100 µg/mL and > 300 µM
791T cell line [6]
  IC50: > 100 µg/mL and > 300 µM

## O=C(O)/C=C/C(=O)NC[C@H]1O[C@@H](n2cc(F)c(=O)[nH]c2=O)C[C@@H]1O
791T cell line [9]
  IC50: > 0.5 µg/mL and > 1.5 µM
T-24 [1]
  IC50: 79 µg/mL and 231 µM
T-24 [10]
  IC50: > 10 µg/mL and > 30 µM
791T cell line [11]
  IC50: > 10 µg/mL
791T cell line [2]
  IC50: 110 µg/mL (≈ 320 µM)
791T cell line [12]
  IC50: 320 µM
791T cell line [13]
  IC50: > 30 µM
T-24 [14]
  IC50: > 0.5 µg/mL and > 1.5 µM

## O=C(O)CCC(=O)NC[C@H]1O[C@@H](n2cc(F)c(=O)[nH]c2=O)C[C@@H]1O
T-24 [1]
  IC50: 21 µg/mL and 62 µM
T-24 [15]
  IC50: 5.7 µg/mL and 16.6 µM
791T cell line [16]
  IC50: 7.1 µg/mL and 20.6 µM
791T cell line [2]
  IC50: > 100 µg/mL and > 290 µM
791T cell line [17]
  IC50: 0.4 µg/mL and 1.1 µM
T-24 [18]
  IC50: 0.4 µg/mL and 1.1 µM

## O=c1[nH]c(=O)n([C@H]2C[C@H](O)[C@@H](CO)O2)cc1F [FLOXURIDINE]
T-24 [1]
  IC50: 1 µg/mL and 4.1 µM
791T cell line [2]
  IC50: 0.8 µg/mL and 3.2 µM
C170
  IC50: 0.1 µg/mL and 400 nM

## CCOC(=O)CCC(=O)NC[C@H]1O[C@@H](n2cc(F)c(=O)[nH]c2=O)C[C@@H]1O
T-24 [1]
  IC50: > 100 µg/mL and > 280 µM
791T cell line [2]
  IC50: > 100 µg/mL and > 280 µM
